Data: PMC9299227 (Diabetes, Obesity & Metabolism, 2021)

Key:
[1] = system: Japanese participants with type 2 diabetes; test: HbA1c, change from baseline versus placebo; type: in vivo, human; settings: for HbA1c, LS mean decrease from baseline versus placebo: P < .0001
Method in brief: (§1)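 Randomized, participant- and investigator-blind, placebo-controlled trial. Adults aged 20-70 with T2D for ≥1 year and BMI 20-35 kg/m2; metformin or DPP-4 inhibitor withdrawn ≥28 days before dosing. Once-weekly SC abdominal-wall injections for 8 weeks, rotating four sites. Escalation: 5 mg fixed; 2.5→5→10 mg; 5→10→15 mg. Change from baseline by mixed-effects model (regimen fixed, participant random, day and regimen-by-day terms); LS means, 95% CI, P<.05.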

[2] = system: Japanese participants with type 2 diabetes; test: Fasting plasma glucose, change from baseline versus placebo; type: in vivo, human; settings: P < .0001
Method in brief: as §1

[3] = system: Japanese participants with type 2 diabetes; test: Meal intake and subjective appetite sensation; type: in vivo, human
Method in brief: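 Once-weekly SC test compound (5, 10 or 15 mg groups, escalated) or placebo into the abdominal wall for 8 weeks. Standardized lunch and dinner are given and intake is recorded. Hunger, fullness, satiety and prospective food consumption are rated on a 100-mm VAS before and 4-5 h after the meal. Overall score is the mean of satiety, fullness, (100 − prospective consumption) and (100 − hunger).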

[4] = system: Japanese participants with type 2 diabetes; test: Safety and tolerability; type: in vivo, human
[5] = system: Japanese participants with type 2 diabetes; test: Seven-point self-monitored plasma glucose; type: in vivo, human; settings: week 2 to week 8, all doses of tirzepatide
Method in brief: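 Patients with T2D receive weekly SC injections of test compound (escalating to 5, 10 or 15 mg) or placebo into the abdominal wall for 8 weeks. Plasma glucose is self-monitored at seven time points across the day and profiled as an arithmetic mean at day 57. Change from baseline is analysed by mixed-effects model (regimen fixed, participant random) as LS means with 95% CI.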

participants with T2D = settings: 26 weeks, cited from earlier work
[6] = system: Japanese participants with type 2 diabetes; test: Serum lipids; type: in vivo, human
[7] = Plasma tirzepatide pharmacokinetics, non-compartmental analysis; type: in vivo; settings: human, sc, 5 mg
Method in brief: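 Noncompartmental PK on plasma drug levels after weekly SC abdominal dosing at 5 mg for weeks 1-8. Sampling spanned one 168-h interval after the day 1 dose and up to 840 h after the last dose on day 50. Steady-state CL/F and Vz/F were estimated as extravascular parameters and summarized descriptively by dose level.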

[8] = system: Japanese participants with type 2 diabetes; test: Body weight, change from baseline versus placebo; type: in vivo, human; settings: P < .0001
Method in brief: as §1

[9] = 5-mg group (5 mg weeks 1-8), SC once weekly, 8 weeks, N = 11
[10] = 10-mg group (2.5 mg weeks 1-2, 5 mg weeks 3-4, 10 mg weeks 5-8), SC once weekly, N = 12
[11] = 15-mg group (5 mg weeks 1-2, 10 mg weeks 3-6, 15 mg weeks 7-8), SC once weekly, N = 16

CC[C@H](C)[C@H](NC(=O)[C@H](CC(C)C)NC(=O)[C@H](Cc1c[nH]c2ccccc12)NC(=O)[C@H](CCC(N)=O)NC(=O)[C@@H](NC(=O)[C@H](Cc1ccccc1)NC(=O)[C@H](C)NC(=O)[C@H](CCCCNC(=O)COCCOCCNC(=O)COCCOCCNC(=O)CC[C@H](NC(=O)CCCCCCCCCCCCCCCCCCC(=O)O)C(=O)O)NC(=O)[C@H](CCC(N)=O)NC(=O)[C@H](C)NC(=O)[C@@H](NC(=O)[C@H](CCCCN)NC(=O)[C@H](CC(=O)O)NC(=O)[C@H](CC(C)C)NC(=O)C(C)(C)NC(=O)[C@@H](NC(=O)[C@H](CO)NC(=O)[C@H](Cc1ccc(O)cc1)NC(=O)[C@H](CC(=O)O)NC(=O)[C@H](CO)NC(=O)[C@@H](NC(=O)[C@H](Cc1ccccc1)NC(=O)[C@@H](NC(=O)CNC(=O)[C@H](CCC(=O)O)NC(=O)C(C)(C)NC(=O)[C@@H](N)Cc1ccc(O)cc1)[C@@H](C)O)[C@@H](C)O)[C@@H](C)CC)[C@@H](C)CC)C(C)C)C(=O)N[C@@H](C)C(=O)NCC(=O)NCC(=O)N1CCC[C@H]1C(=O)N[C@@H](CO)C(=O)N[C@@H](CO)C(=O)NCC(=O)N[C@@H](C)C(=O)N1CCC[C@H]1C(=O)N1CCC[C@H]1C(=O)N1CCC[C@H]1C(=O)N[C@@H](CO)C(N)=O [tirzepatide]
HbA1c, LS mean decreases from baseline versus placebo, across treatment groups ([1]; 8 weeks, 95% CI 1.2%-1.9%, P < .0001 for all treatment groups): up to 1.6%
HbA1c, LS mean decrease from baseline versus placebo ([1]; week 8, 5-mg group, 95% CI 0.8%-1.5%): 1.1%
HbA1c, LS mean decrease from baseline versus placebo ([1]; week 8, 10-mg group, 95% CI 0.9%-1.7%): 1.3%
HbA1c, LS mean decrease from baseline versus placebo ([1]; week 8, 15-mg group, 95% CI 1.2%-1.9%): 1.6%
Fasting plasma glucose, LS mean decrease from baseline versus placebo (95% CI) ([2]; week 8, 5-mg group): 52.7 (35.9‐69.6) mg/dL
Fasting plasma glucose, LS mean decrease from baseline versus placebo (95% CI) ([2]; week 8, 10-mg group): 69.1 (52.3‐85.9) mg/dL
Fasting plasma glucose, LS mean decrease from baseline versus placebo (95% CI) ([2]; week 8, 15-mg group): 68.9 (53.2‐84.6) mg/dL
Overall appetite score ([3]; average of four VAS scores, among treatment groups (Figure S5)): overall appetite score was not different among the treatment groups
Hunger and fullness scores, visual analog scale, compared with placebo ([3]; lunch and dinner, all tirzepatide dose levels (Figure S5)): numerically decreased hunger and fullness scores
Percentage of meal intake compared with placebo ([3]; week 8, standardized meals (Figure S4)): dose‐dependent decrease in the percentage of meal intake compared with placebo
Abdominal discomfort, treatment-emergent adverse event [4, 9]: 0 n (%)
Abdominal distension, treatment-emergent adverse event [4, 9]: 3 (27.3) n (%)
Blood triglycerides increased, treatment-emergent adverse event [4, 9]: 0 n (%)
Constipation, treatment-emergent adverse event [4, 9]: 0 n (%)
Decreased appetite, treatment-emergent adverse event [4, 9]: 5 (45.5) n (%)
Diarrhea, treatment-emergent adverse event [4, 9]: 0 n (%)
Dyspepsia, treatment-emergent adverse event [4, 9]: 0 n (%)
Headache, treatment-emergent adverse event [4, 9]: 0 n (%)
Lipase increased, treatment-emergent adverse event [4, 9]: 0 n (%)
Nausea, treatment-emergent adverse event [4, 9]: 1 (9.1) n (%)
Viral upper respiratory tract infection, treatment-emergent adverse event [4, 9]: 1 (9.1) n (%)
Vomiting, treatment-emergent adverse event [4, 9]: 1 (9.1) n (%)
White blood cell count increased, treatment-emergent adverse event [4, 9]: 1 (9.1) n (%)
Abdominal discomfort, treatment-emergent adverse event [4, 10]: 2 (16.7) n (%)
Abdominal distension, treatment-emergent adverse event [4, 10]: 1 (8.3) n (%)
Blood triglycerides increased, treatment-emergent adverse event [4, 10]: 0 n (%)
Constipation, treatment-emergent adverse event [4, 10]: 8 (66.7) n (%)
Decreased appetite, treatment-emergent adverse event [4, 10]: 6 (50.0) n (%)
Diarrhea, treatment-emergent adverse event [4, 10]: 3 (25.0) n (%)
Dyspepsia, treatment-emergent adverse event [4, 10]: 3 (25.0) n (%)
Headache, treatment-emergent adverse event [4, 10]: 3 (25.0) n (%)
Lipase increased, treatment-emergent adverse event [4, 10]: 1 (8.3) n (%)
Nausea, treatment-emergent adverse event [4, 10]: 0 n (%)
Vomiting, treatment-emergent adverse event [4, 10]: 1 (8.3) n (%)
White blood cell count increased, treatment-emergent adverse event [4, 10]: 0 n (%)
Abdominal discomfort, treatment-emergent adverse event [4, 11]: 4 (25.0) n (%)
Abdominal distension, treatment-emergent adverse event [4, 11]: 0 n (%)
Blood triglycerides increased, treatment-emergent adverse event [4, 11]: 1 (6.3) n (%)
Constipation, treatment-emergent adverse event [4, 11]: 8 (50.0) n (%)
Decreased appetite, treatment-emergent adverse event [4, 11]: 10 (62.5) n (%)
Diarrhea, treatment-emergent adverse event [4, 11]: 5 (31.3) n (%)
Dyspepsia, treatment-emergent adverse event [4, 11]: 0 n (%)
Headache, treatment-emergent adverse event [4, 11]: 1 (6.3) n (%)
Lipase increased, treatment-emergent adverse event [4, 11]: 2 (12.5) n (%)
Nausea, treatment-emergent adverse event [4, 11]: 2 (12.5) n (%)
Vomiting, treatment-emergent adverse event [4, 11]: 2 (12.5) n (%)
White blood cell count increased, treatment-emergent adverse event [4, 11]: 1 (6.3) n (%)
Tolerability ([4]; all tirzepatide doses (5-, 10-, 15-mg groups), SC once weekly, 8 weeks): all tirzepatide doses were well tolerated
Severe hypoglycemia or nocturnal hypoglycemia events ([4]; all treatment groups, 8 weeks): No severe hypoglycemia or nocturnal hypoglycemia events were reported
Injection-site or hypersensitivity AEs ([4]; all treatment groups, SC abdominal wall, 8 weeks): No injection‐site or hypersensitivity AEs were reported
Deaths or serious AEs ([4]; all treatment groups, SC once weekly, 8 weeks): No deaths or serious AEs occurred during the study
Systolic and diastolic blood pressure, mean predose ([4]; participants treated with tirzepatide (Figure S3)): no significant changes in blood pressure
Seven-point SMPG daily profile compared with placebo [5]: improved overall daily SMPG profiles compared with placebo
Body weight reduction (participants with T2D; 5-, 10-, and 15-mg doses versus placebo): significant, dose‐dependent reductions in body weight for the 5‐, 10‐, and 15‐mg doses of tirzepatide versus placebo
HbA1c reduction (participants with T2D; doses 1, 5, 10, and 15 mg, versus placebo): significant dose‐dependent reductions in HbA1c at all doses (1, 5, 10, and 15 mg) versus placebo
Triglyceride postdose (week 8), mean (SD) ([6]; 5-mg group, predose (week 1) 204 (56) mg/dL): 161 (51) mg/dL
Triglyceride postdose (week 8), mean (SD) ([6]; 10-mg group, predose (week 1) 172 (71) mg/dL): 122 (38) mg/dL
Triglyceride postdose (week 8), mean (SD) ([6]; 15-mg group, predose (week 1) 173 (121) mg/dL): 122 (55) mg/dL
Vd/F [7]: 5.27 L
Body weight, LS mean decrease from baseline (95% CI) versus placebo ([8]; week 8, 5-mg group): 3.4 (2.0‐4.8) kg
Body weight, LS mean decrease from baseline (95% CI) versus placebo ([8]; week 8, 10-mg group): 5.0 (3.6‐6.5) kg
Body weight, LS mean decrease from baseline (95% CI) versus placebo ([8]; week 8, 15-mg group): 6.6 (5.3‐7.9) kg
